Test results as given in ChEMBL document CHEMBL1121608, “Modification of the 5' position of purine nucleosides. 2. Synthesis and some cardiovascular properties of adenosine-5'-(N-substituted)carboxamides” (J Med Chem, 1980).

Tests used:
Canis familiaris [1] = experiment: Total time in minutes elapsed from the initiation of the change until return to the pretest value of oxygen partial pressure in coronary sinus of anesthetized dog at intravenous dosage of 1 mg/kg; type: functional, Canis lupus familiaris
In short: (§1)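 Open-chest anesthetized dogs given compound by intravenous injection. Coronary sinus PO2 was monitored, and duration was the total time in minutes from the onset of the change until return to the pretest value.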

Canis familiaris [2] = experiment: Tested for the percent increase in aortic blood pressure (BP) in open chest anesthetized dog at intravenous dosage of 1.00 mg/kg; type: functional, Canis lupus familiaris, Artery
In short: (§2)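 Open-chest anesthetized dogs, compound given iv at the stated dose. Aortic blood pressure is reported as the change from the control (pre-dose) value. Other set-up follows the group's earlier cardiovascular protocol.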

Canis familiaris [3] = experiment: Total time in minutes elapsed from the initiation of the change until return to the pretest value of heart rate in coronary sinus of anesthetized dog at intravenous dosage of 1 mg/kg; type: functional, Canis lupus familiaris
Canis familiaris [4] = experiment: Tested for percent increase in coronary sinus partial pressure of oxygen (PO2) in open chest anesthetized dog at intravenous dosage of 1.00 mg/kg; type: functional, Canis lupus familiaris
Canis familiaris [5] = experiment: Total time in minutes elapsed from the initiation of the change until return to the pretest value of blood pressure in coronary sinus of anesthetized dog at intravenous dosage of 1 mg/kg; type: functional, Canis lupus familiaris
[6] = Lethal dose in mice after intraperitoneal administration; type: toxicity, organism-based; conditions: mouse, in vivo, ip
In short: (§3)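 Male and female mice, three per dose group, were given the compound by the stated route in increments of 0.5 log doses. The LD50 was estimated as an approximate value.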

[7] = Lethal dose in mice after peroral administration; type: toxicity, organism-based; conditions: mouse, in vivo, po; in short: as §3
Canis familiaris [8] = experiment: Total time in minutes elapsed from the initiation of the change until return to the pretest value of oxygen partial pressure in coronary sinus of anesthetized dog at intravenous dosage of 10 mg/kg; type: functional, Canis lupus familiaris; in short: as §1
Canis familiaris [9] = experiment: Total time in minutes elapsed from the initiation of the change until return to the pretest value of heart rate in coronary sinus of anesthetized dog at intravenous dosage of 10 mg/kg; type: functional, Canis lupus familiaris
Canis familiaris [10] = experiment: Tested for the percent increase in aortic blood pressure (BP) in open chest anesthetized dog at intravenous dosage of 10.00 mg/kg; type: functional, Canis lupus familiaris, Artery; in short: as §2
Canis familiaris [11] = experiment: Tested for percent increase in coronary sinus partial pressure of oxygen (PO2) in open chest anesthetized dog at intravenous dosage of 10.00 mg/kg; type: functional, Canis lupus familiaris
Canis familiaris [12] = experiment: Total time in minutes elapsed from the initiation of the change until return to the pretest value of blood pressure in coronary sinus of anesthetized dog at intravenous dosage of 10 mg/kg; type: functional, Canis lupus familiaris
Canis familiaris [13] = experiment: Tested for percent increase in coronary sinus partial pressure of oxygen (PO2) in open chest anesthetized dog at intravenous dosage of 0.01 mg/kg; type: functional, Canis lupus familiaris
Canis familiaris [14] = experiment: Total time in minutes elapsed from the initiation of the change until return to the pretest value of blood pressure in coronary sinus of anesthetized dog at intravenous dosage of 0.01 mg/kg; type: functional, Canis lupus familiaris
Canis familiaris [15] = experiment: Tested for the percent increase in aortic blood pressure (BP) in open chest anesthetized dog at intravenous dosage of 0.01 mg/kg; type: functional, Canis lupus familiaris, Artery; in short: as §2
Canis familiaris [16] = experiment: Total time in minutes elapsed from the initiation of the change until return to the pretest value of heart rate in coronary sinus of anesthetized dog at intravenous dosage of 0.01 mg/kg; type: functional, Canis lupus familiaris
Canis familiaris [17] = experiment: Total time in minutes elapsed from the initiation of the change until return to the pretest value of oxygen partial pressure in coronary sinus of anesthetized dog at intravenous dosage of 0.01 mg/kg; type: functional, Canis lupus familiaris
Canis familiaris [18] = experiment: Total time in minutes elapsed from the initiation of the change until return to the pretest value of heart rate in coronary sinus of anesthetized dog at intravenous dosage of 0.1 mg/kg; type: functional, Canis lupus familiaris
Canis familiaris [19] = experiment: tested for the percent increase in heart rate (HR) in open chest anesthetized dog at intravenous dosage of 0.10 mg/kg; type: functional, Canis lupus familiaris; conditions: dose 0.1 mg/kg
Canis familiaris [20] = experiment: Total time in minutes elapsed from the initiation of the change until return to the pretest value of blood pressure in coronary sinus of anesthetized dog at intravenous dosage of 0.1 mg/kg; type: functional, Canis lupus familiaris
Canis familiaris [21] = experiment: Tested for the percent increase in aortic blood pressure (BP) in open chest anesthetized dog at intravenous dosage of 0.10 mg/kg; type: functional, Canis lupus familiaris, Artery; conditions: dose 0.1 mg/kg; in short: as §2
Canis familiaris [22] = experiment: Total time in minutes elapsed from the initiation of the change until return to the pretest value of oxygen partial pressure in coronary sinus of anesthetized dog at intravenous dosage of 0.1 mg/kg; type: functional, Canis lupus familiaris
Canis familiaris [23] = experiment: Tested for percent increase in coronary sinus partial pressure of oxygen (PO2) in open chest anesthetized dog at intravenous dosage of 0.10 mg/kg; type: functional, Canis lupus familiaris; conditions: dose 0.1 mg/kg

SMILES | LD50 [6] | LD50 [7] | Duration (Canis familiaris [8]) | Duration (Canis familiaris [9]) | BP (Canis familiaris [10]) | PO2 (Canis familiaris [11]) | Duration (Canis familiaris [12]) | other results
Nc1ncnc2c1ncn2C1O[C@H](C(=O)NCc2ccco2)[C@@H](O)[C@H]1O (stereo partly specified) |  |  |  |  |  |  |  | Duration (Canis familiaris [1]): 20 min; BP (Canis familiaris [2]): 1%; Duration (Canis familiaris [3]): 20 min; PO2 (Canis familiaris [4]): 22%; Duration (Canis familiaris [5]): 20 min
Cc1cccc(C)c1NC(=O)[C@H]1OC(n2cnc3c(N)ncnc32)[C@H](O)[C@@H]1O (stereo partly specified) | > 1000 mg/kg | > 1000 mg/kg | 30 min | 5 min | 13% | 15% | 30 min | 
CCOC(=O)CNC(=O)[C@H]1OC(n2cnc3c(N)ncnc32)[C@H](O)[C@@H]1O (stereo partly specified) | > 300 mg/kg | > 300 mg/kg | 30 min | 11 min | 6% | 9% | 30 min | 
C=CCN(CC=C)C(=O)[C@H]1OC(n2cnc3c(N)ncnc32)[C@H](O)[C@@H]1O (stereo partly specified) | > 300 mg/kg | > 300 mg/kg |  |  |  |  |  | Duration (Canis familiaris [1]): 40 min; BP (Canis familiaris [2]): 0%; Duration (Canis familiaris [3]): 0 min; PO2 (Canis familiaris [4]): 66%; Duration (Canis familiaris [5]): 0 min
CCC(=O)c1ccccc1NC(=O)[C@H]1OC(n2cnc3c(N)ncnc32)[C@H](O)[C@@H]1O (stereo partly specified) | > 1000 mg/kg | > 1000 mg/kg | 16 min | 40 min | 5% | 39% | 40 min | 
Nc1ncnc2c1ncn2C1O[C@H](C(=O)N2CCCCC2)[C@@H](O)[C@H]1O (stereo partly specified) | > 1000 mg/kg | > 1000 mg/kg | 8 min | 30 min | 7% | 52% | 20 min | 
Nc1ncnc2c1ncn2C1O[C@H](C(=O)Nc2ccccc2)[C@@H](O)[C@H]1O (stereo partly specified) | > 1000 mg/kg | > 1000 mg/kg |  |  |  |  |  | Duration (Canis familiaris [1]): 120 min; BP (Canis familiaris [2]): 0%; Duration (Canis familiaris [3]): 7 min; PO2 (Canis familiaris [4]): 127%; Duration (Canis familiaris [5]): 0 min
C=CCNC(=O)[C@H]1OC(n2cnc3c(N)ncnc32)[C@H](O)[C@@H]1O (stereo partly specified) | 200 mg/kg | > 1000 mg/kg |  |  |  |  |  | PO2 (Canis familiaris [13]): 129%; Duration (Canis familiaris [14]): 0 min; BP (Canis familiaris [15]): 0%; Duration (Canis familiaris [16]): 0 min; Duration (Canis familiaris [17]): 20 min
COc1ccccc1N1CCN(C(=O)[C@H]2OC(n3cnc4c(N)ncnc43)[C@H](O)[C@@H]2O)CC1 (stereo partly specified) | > 300 mg/kg | > 300 mg/kg | 15 min | 60 min | 7% | 107% | 60 min | 
Nc1ncnc2c1ncn2C1O[C@H](C(=O)N2CCOCC2)[C@@H](O)[C@H]1O (stereo partly specified) | > 300 mg/kg | > 300 mg/kg | 0 min | 0 min | 0% | 0% | 0 min | 
Cc1cccc(OCC(O)CNC(=O)[C@H]2OC(n3cnc4c(N)ncnc43)[C@H](O)[C@@H]2O)c1 (stereo partly specified) | > 300 mg/kg | > 300 mg/kg |  |  |  |  |  | Duration (Canis familiaris [1]): 7 min; BP (Canis familiaris [2]): 3%; Duration (Canis familiaris [3]): 1 min; PO2 (Canis familiaris [4]): 42%; Duration (Canis familiaris [5]): 30 min
CCC(CC)NC(=O)[C@H]1OC(n2cnc3c(N)ncnc32)[C@H](O)[C@@H]1O (stereo partly specified) | 50 mg/kg | > 300 mg/kg |  |  |  |  |  | Duration (Canis familiaris [18]): 110 min; HR (Canis familiaris [19]): 11%; Duration (Canis familiaris [20]): 110 min; BP (Canis familiaris [21]): 9%; Duration (Canis familiaris [22]): 110 min; PO2 (Canis familiaris [23]): 28%
CN(C)CCNC(=O)[C@H]1OC(n2cnc3c(N)ncnc32)[C@H](O)[C@@H]1O (stereo partly specified) | 20 mg/kg | 500 mg/kg | 2 min | 15 min | 5% | 13% | 15 min | 
CCNC(=O)[C@H]1O[C@@H](n2cnc3c(N)ncnc32)[C@H](O)[C@@H]1O [NECA] | 0.5 mg/kg | 5 mg/kg |  |  |  |  |  | PO2 (Canis familiaris [13]): 250%; Duration (Canis familiaris [14]): 120 min; Duration (Canis familiaris [16]): 345 min; Duration (Canis familiaris [17]): 345 min
